From ChEMBL document CHEMBL5034002, “Benzoheterocyclic Oxime Carbamates Active against Mycobacterium tuberculosis: Synthesis, Structure-Activity Relationship, Metabolism, and Biology Triaging” (J Med Chem, 2021)
In brackets after ≈: the same amount, converted by molar mass. Activity calls are given as the source filed them. The calls are words filed in the database; no cut-off is given here.

Tests used:
CHO = test: Cytotoxicity against CHO cells; format: cell-based; conditions: Cricetulus griseus
How it was run: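 Cytotoxicity measured on Chinese hamster ovary (CHO) cells.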

[1] = test system: Mycobacterium tuberculosis; test: Antitubercular activity against Mycobacterium tuberculosis H37RvMA incubated for 14 days in GAST/FE medium by Alamar blue assay; format: functional; conditions: 336 h, time 14 day
How it was run: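 Mtb H37RvMa grown in GAST/Fe medium, 14 day incubation with compound, growth read by Alamar Blue.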

[2] = test system: Mycobacterium tuberculosis; test: Drug degradation in Mycobacterium tuberculosis H37RvMA at 0.1 uM incubated over 96 hrs by LC-MS/MS analysis; format: functional, organism-based
How it was run: (§1)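 Compound at 0.1 μM in 7H9/OADC medium was added to log-phase Mtb H37RvMa culture and sampled over 96 h, earliest at 3 h. Controls were heat-killed culture and sterile medium. Analysis by LC-MS/MS as analyte/internal standard peak area ratio, expressed as % of mean time-zero ratio. One-way ANOVA with Dunnett's test against medium control at each time point.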

[3] = test system: Mycobacterium tuberculosis; test: Antitubercular activity against Mycobacterium tuberculosis H37RvMA infected in THP-1 cells assessed as intracellular bacterial growth at 10 uM measured over 6 days; format: functional, organism-based; conditions: time 6.0 day
How it was run: (§2)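 THP-1 macrophages infected in vitro with Mtb H37RvMa, then treated with compound over 6 days (10 μM, or increasing concentrations up to 80 μM). Intracellular bacterial growth was compared with untreated control at day 6 post treatment by one-way ANOVA with Dunnett's test.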

[4] = Kinetic solubility of the compound in pH 6.5; format: physicochemical; conditions: buffer, read-out: Kinetic_solubility
[5] = test system: Mycobacterium tuberculosis; test: Antitubercular activity against Mycobacterium tuberculosis H37RvMA incubated for 14 days in 7H9/OHADC medium by Alamar blue assay; format: functional; conditions: 336 h, time 14 day
Enterobacter cloacae = test: Antibacterial activity against Enterobacter cloacae; format: functional
Klebsiella pneumoniae = test: Antibacterial activity against Klebsiella pneumoniae BAA-1705; format: functional; conditions: ATCC BAA-1705
[6] = Stability in rat liver microsomes assessed as compound remaining after 30 mins; format: ADME, Microsome; conditions: read-out: Stability
Acinetobacter baumannii = test: Antibacterial activity against Acinetobacter baumannii ATCC 19606; format: functional
Escherichia coli = test: Antibacterial activity against Escherichia coli ATCC 25922; format: functional
Staphylococcus aureus = test: Antibacterial activity against Staphylococcus aureus ATCC 25923; format: functional
[7] = Stability in human liver microsomes assessed as compound remaining after 30 mins; format: ADME, Microsome; conditions: read-out: Stability
[8] = Stability in mouse liver microsomes assessed as compound remaining after 30 mins; format: ADME, Microsome; conditions: read-out: Stability
Pseudomonas aeruginosa = test: Antibacterial activity against Pseudomonas aeruginosa ATCC 27853; format: functional
[9] = target: Voltage-gated inwardly rectifying potassium channel KCNH2 (Homo sapiens, UniProt Q12809); test: Inhibition of human ERG by Ionworks electrophysiology assay
How it was run: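 hERG inhibition measured by electrophysiology on IonWorks HT.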

[10] = Stability in human liver S9 fraction assessed as compound remaining after 40 mins; format: ADME, subcellular; conditions: read-out: Stability
[11] = test system: Mycobacterium tuberculosis; test: Antitubercular activity against Mycobacterium tuberculosis H37RvMA infected in THP-1 cells assessed as intracellular bacterial growth at 80 uM measured over 6 days; format: functional, organism-based; conditions: time 6.0 day; how it was run: as §2
[12] = test system: Mycobacterium tuberculosis; test: Antitubercular activity against Mycobacterium tuberculosis H37RvMA infected in THP-1 cells assessed as intracellular bacterial growth measured over 6 days; format: functional, organism-based; conditions: dose 10-80 µM, time 6.0 day; how it was run: as §2
[13] = test system: Mycobacterium tuberculosis; test: Drug degradation in Mycobacterium tuberculosis H37RvMA assessed as compound hydrolysis at 0.1 uM incubated over 96 hrs by LC-MS/MS analysis; format: functional, organism-based; how it was run: as §1

Sequence of Voltage-gated inwardly rectifying potassium channel KCNH2 (Q12809 whole entry): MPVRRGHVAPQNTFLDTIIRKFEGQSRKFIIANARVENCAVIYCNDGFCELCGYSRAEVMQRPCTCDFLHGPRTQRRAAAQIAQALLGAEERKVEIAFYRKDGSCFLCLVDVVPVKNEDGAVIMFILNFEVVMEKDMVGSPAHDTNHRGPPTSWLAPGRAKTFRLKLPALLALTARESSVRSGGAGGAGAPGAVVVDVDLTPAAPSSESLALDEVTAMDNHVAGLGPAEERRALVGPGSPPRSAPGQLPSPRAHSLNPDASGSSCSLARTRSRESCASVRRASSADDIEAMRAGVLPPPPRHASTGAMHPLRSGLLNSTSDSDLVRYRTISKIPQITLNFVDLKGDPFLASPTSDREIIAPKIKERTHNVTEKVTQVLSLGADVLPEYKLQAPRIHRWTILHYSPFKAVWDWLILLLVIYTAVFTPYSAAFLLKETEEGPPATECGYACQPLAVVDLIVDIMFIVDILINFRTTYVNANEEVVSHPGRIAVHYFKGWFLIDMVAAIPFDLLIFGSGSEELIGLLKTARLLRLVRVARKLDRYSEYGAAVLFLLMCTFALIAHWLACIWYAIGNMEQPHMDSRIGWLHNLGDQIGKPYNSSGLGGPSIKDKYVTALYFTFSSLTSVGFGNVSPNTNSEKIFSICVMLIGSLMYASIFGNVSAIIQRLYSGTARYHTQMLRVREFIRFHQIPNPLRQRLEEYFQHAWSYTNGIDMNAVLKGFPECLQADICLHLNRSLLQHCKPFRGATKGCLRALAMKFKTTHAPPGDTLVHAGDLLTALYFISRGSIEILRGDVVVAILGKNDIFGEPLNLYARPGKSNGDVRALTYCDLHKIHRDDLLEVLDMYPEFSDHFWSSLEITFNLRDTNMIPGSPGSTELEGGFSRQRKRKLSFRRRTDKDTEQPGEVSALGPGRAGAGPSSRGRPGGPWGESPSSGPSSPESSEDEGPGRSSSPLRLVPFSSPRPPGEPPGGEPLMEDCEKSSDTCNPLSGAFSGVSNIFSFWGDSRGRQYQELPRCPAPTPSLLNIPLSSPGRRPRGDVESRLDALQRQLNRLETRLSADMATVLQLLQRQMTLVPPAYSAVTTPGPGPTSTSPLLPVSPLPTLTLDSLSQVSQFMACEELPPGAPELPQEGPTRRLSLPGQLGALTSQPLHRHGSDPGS

Compound: Cc1cnc(/C(=N\O)c2nc3ccccc3s2)s1
- IC50 (CHO): 29 µM
- MIC [1]: 3.13 µM (≈ 0.862 µg/mL)

Compound: Cc1ccc2nc(/C(C#N)=N/O)oc2c1
- Drug degradation [2]: Unstable
- Activity [3]: inactive
- IC50 (CHO): > 100 µM
- MIC [1]: > 160 µM

Compound: CN(C)C(=O)O/N=C(\C#N)c1nc2ccc(F)cc2o1
- IC50 (CHO): > 100 µM
- MIC [1]: < 0.24 µM

Compound: O/N=C(/c1nc2ccccc2s1)C1CCCC1
- IC50 (CHO): 83.5 µM
- MIC [1]: > 125 µM

Compound: O/N=C(\c1ccccc1)c1nc2ccccc2s1
- IC50 (CHO): > 100 µM
- MIC [1]: > 50 µM

Compound: CN(C)C(=O)O/N=C(\C#N)c1ccccn1
- solubility kinetic [4]: 175 µM (≈ 38.2 µg/mL)
- MIC [1]: 9.4 µM (≈ 2.05 µg/mL)

Compound: O/N=C(\c1nnc(C(F)(F)F)s1)c1nc2ccccc2s1
- MIC [5]: 1.2 µM (≈ 0.396 µg/mL)
- MIC (Enterobacter cloacae): > 125 µM
- MIC (Klebsiella pneumoniae): > 125 µM
- remaining at 0.5 h [6]: 86%
- MIC (Acinetobacter baumannii): > 125 µM
- IC50 (CHO): 15.6 µM
- MIC (Escherichia coli): > 125 µM
- MIC (Staphylococcus aureus): > 125 µM
- remaining at 0.5 h [7]: > 99%
- solubility kinetic [4]: 67 µM (≈ 22.1 µg/mL)
- MIC [1]: 0.78 µM (≈ 0.258 µg/mL)
- remaining at 0.5 h [8]: 71%
- MIC (Pseudomonas aeruginosa): > 125 µM

Compound: O/N=C(\c1ccc2ncsc2c1)c1nc2ccccc2s1
- IC50 (CHO): > 50 µM
- MIC [1]: > 125 µM

Compound: Cc1ccc2nc(/C(C#N)=N/OC(=O)N(C)C)oc2c1
- Activity [3]: inactive
- IC50 (CHO): > 100 µM
- MIC [1]: < 0.16 µM

Compound: O/N=C/c1nc2ccccc2s1
- MIC [1]: > 160 µM

Compound: CCOC(=O)CO/N=C(\C#N)c1nc2ccccc2s1
- MIC [1]: > 160 µM

Compound: CS(=O)(=O)O/N=C(\C#N)c1nc2ccccc2s1
- MIC [1]: 0.5 µM (≈ 0.141 µg/mL)

Compound: N#C/C(=N\O)c1nc2ccccc2o1
- Activity [3]: inactive
- MIC [1]: > 160 µM

Compound: CN(C)S(=O)(=O)O/N=C(\C#N)c1nc2ccccc2s1
- IC50 (CHO): 91.3 µM
- MIC [1]: 0.3 µM (≈ 0.0931 µg/mL)

Compound: Nc1nonc1-c1nc2ccccc2s1
- solubility kinetic [4]: 5 µM (≈ 1.09 µg/mL)
- MIC [1]: > 50 µM

Compound: N#C/C(=N\OCc1ccncc1)c1nc2ccccc2s1
- MIC [1]: 20 µM (≈ 5.89 µg/mL)

Compound: Cc1ccc2oc(/C(C#N)=N/OC(=O)N(C)C)nc2c1
- IC50 (CHO): > 100 µM
- MIC [1]: < 0.24 µM

Compound: CN(C)C(=O)O/N=C(\C#N)c1ccccc1
- MIC [1]: 9.4 µM (≈ 2.04 µg/mL)

Compound: Cc1nnc(/C(=N\O)c2nc3ccccc3s2)o1
- MIC [1]: 160 µM (≈ 41.6 µg/mL)

Compound: CN(C)C(=O)O/N=C(\C#N)c1nc2ccc(Br)cc2o1
- IC50 (CHO): > 100 µM
- MIC [1]: < 0.24 µM

Compound: CO/N=C(\C#N)c1nc2ccccc2s1
- MIC [1]: 160 µM (≈ 34.8 µg/mL)

Compound: CN(C)C(=O)O/N=C(\C#N)c1nc2ccc([N+](=O)[O-])cc2o1
- IC50 (CHO): 46.8 µM
- MIC [1]: < 0.24 µM

Compound: CN(C)C(=O)O/N=C(\C#N)c1nc2cc(Br)ccc2o1
- MIC [1]: < 0.24 µM

Compound: CN(C)C(=O)O/N=C(\C#N)c1nc2ccccc2[nH]1
- solubility kinetic [4]: 29 µM (≈ 7.46 µg/mL)
- MIC [1]: 9.4 µM (≈ 2.42 µg/mL)

Compound: O/N=C(\c1cnco1)c1nc2ccccc2s1
- IC50 (CHO): > 100 µM
- MIC [1]: 50 µM (≈ 12.3 µg/mL)

Compound: CN(C)C(=O)O/N=C(\C#N)c1nc2ccccc2o1
- MIC [5]: 0.6 µM (≈ 0.155 µg/mL)
- MIC (Enterobacter cloacae): > 125 µM
- IC50 [9]: > 33 µM
- MIC (Klebsiella pneumoniae): > 125 µM
- Drug degradation [2]: Unstable
- Activity [3]: inactive
- remaining at 0.5 h [6]: 98%
- MIC (Acinetobacter baumannii): > 125 µM
- IC50 (CHO): > 100 µM
- MIC (Escherichia coli): > 125 µM
- MIC (Staphylococcus aureus): > 125 µM
- remaining at 0.5 h [7]: > 99%
- solubility kinetic [4]: 18 µM (≈ 4.65 µg/mL)
- MIC [1]: 0.3 µM (≈ 0.0775 µg/mL)
- remaining at 0.5 h [8]: > 99%
- remaining at 40 min [10]: 60%
- MIC (Pseudomonas aeruginosa): > 125 µM

Compound: CC(=O)Nc1ccc2nc(/C(C#N)=N/OC(=O)N(C)C)oc2c1
- IC50 (CHO): > 100 µM
- MIC [1]: 5.2 µM (≈ 1.64 µg/mL)

Compound: NNC(=O)c1ccncc1 [ISONIAZID]
- MIC [1]: 0.14 µM (≈ 0.0192 µg/mL)

Compound: ON=C(c1nc2ccccc2s1)c1nc2ccccc2s1
- IC50 (CHO): > 100 µM
- MIC [1]: 0.8 µM (≈ 0.249 µg/mL)

Compound: CO[C@H]1/C=C/O[C@@]2(C)Oc3c(C)c(O)c4c(O)c(c(/C=N/N5CCN(C)CC5)c(O)c4c3C2=O)NC(=O)/C(C)=C\C=C\[C@H](C)[C@H](O)[C@@H](C)[C@@H](O)[C@@H](C)[C@H](OC(C)=O)[C@@H]1C [RIFAMPIN]
- MIC [1]: 0.009 µM (≈ 0.00741 µg/mL)

Compound: N#C/C(=N\OCc1ccccn1)c1nc2ccccc2s1
- MIC [1]: > 160 µM

Compound: CN(C)C(=O)O/N=C(\C#N)c1nc2ccc(Cl)cc2o1
- Activity [11]: Active
- Activity [12]: Dose-Dependent Effect
- Activity [3]: inactive
- Drug degradation [13]: Unstable
- IC50 (CHO): > 100 µM
- MIC [1]: < 0.24 µM

Compound: OC(O)(c1nc2ccccc2s1)C(F)(F)F
- solubility kinetic [4]: 184 µM (≈ 45.9 µg/mL)
- MIC [1]: > 50 µM

Compound: N#C/C(=N\O)c1nc2ccccc2s1
- IC50 (CHO): > 100 µM
- MIC [1]: > 160 µM

Compound: O/N=C(/c1nc2ccccc2s1)C(F)(F)F
- MIC [1]: 37 µM (≈ 9.11 µg/mL)

Compound: CCCO/N=C(\C#N)c1nc2ccccc2s1
- MIC [1]: > 160 µM

Compound: C/C(=N\O)c1nc2ccccc2s1
- IC50 (CHO): > 100 µM
- MIC [1]: > 125 µM

Compound: N#C/C(=N\[O-])c1ccccc1.[Na+]
- solubility kinetic [4]: 56 µM
- MIC [1]: > 50 µM

Compound: N#C/C(=N\O)c1ccccn1
- solubility kinetic [4]: 202 µM (≈ 29.7 µg/mL)
- MIC [1]: > 50 µM

Compound: CN(C)C(=O)O/N=C(\C#N)c1nc2cc(Cl)ccc2o1
- IC50 (CHO): > 100 µM
- MIC [1]: < 0.24 µM

Compound: [O-][n+]1onc(-c2nc3ccccc3s2)c1-c1nc2ccccc2s1
- solubility kinetic [4]: < 5 µM
- MIC [1]: > 50 µM

Compound: CN(C)C(=O)CO/N=C(\C#N)c1nc2ccccc2s1
- MIC [1]: > 160 µM

Compound: CON=C(c1nc2ccccc2s1)c1nc2ccccc2s1
- IC50 (CHO): > 50 µM
- MIC [1]: > 125 µM

Compound: Cc1nnc(/C(=N\O)c2nc3ccccc3s2)s1
- IC50 (CHO): 38 µM
- MIC [1]: 2.5 µM (≈ 0.691 µg/mL)

Compound: Cc1ccc2nc(/C(C#N)=N/OS(=O)(=O)N(C)C)oc2c1
- MIC [1]: 5 µM (≈ 1.54 µg/mL)

Compound: COC(=O)c1ccc2nc(/C(C#N)=N/OC(=O)N(C)C)oc2c1
- IC50 (CHO): 7.05 µM
- MIC [1]: < 0.24 µM

Compound: N#C/C(=N\OCc1ccccc1)c1nc2ccccc2s1
- MIC [1]: 20 µM (≈ 5.87 µg/mL)

Compound: O/N=C(\c1cnccn1)c1nc2ccccc2s1
- IC50 (CHO): 11.7 µM
- MIC [1]: 3.6 µM (≈ 0.923 µg/mL)

Compound: O/N=C(/c1nc2ccccc2s1)C1CCCCC1
- IC50 (CHO): 51.6 µM
- MIC [1]: > 125 µM

Compound: Cc1nc(/C(=N\O)c2nc3ccccc3s2)no1
- MIC [1]: > 160 µM

Compound: CN(C)C(=O)O/N=C(\C#N)c1nc2ccccc2s1
- IC50 (CHO): > 100 µM
- MIC [1]: < 0.16 µM

Compound: CN(C)C(=O)O/N=C(\C#N)c1nc2ccc(C(F)(F)F)cc2o1
- IC50 (CHO): 46.3 µM
- MIC [1]: < 0.24 µM

Compound: Cc1cccc2oc(/C(C#N)=N/OC(=O)N(C)C)nc12
- IC50 (CHO): > 100 µM
- MIC [1]: < 0.24 µM

Compound: N#C/C(=N\OCc1cccnc1)c1nc2ccccc2s1
- MIC [1]: > 160 µM

Compound: CN(C)C(=O)O/N=C(\C#N)c1nc2cc(F)ccc2o1
- MIC [1]: < 0.24 µM
